Experimental data reported in ChEMBL document CHEMBL1157913, “Development of a new generation of 4-aminoquinoline antimalarial compounds using predictive pharmacokinetic and toxicology models” (J Med Chem, 2010).

Tests used:
[1] = Permeability by PAMPA assay at pH 6.2; type: ADME
[2] = Tmax in CD1 mouse at 50 mg/kg, po; type: ADME, organism-based; parameters: dose 50 mg/kg, route oral; settings: in vivo
Summary of the method: (§1)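 Male CD-1 mice given one 50 mg/kg oral gavage dose (n = 3), vehicle 0.9% saline or 5% DMSO/95% PEG300 depending on compound. Retro-orbital blood into EDTA under isoflurane at 15, 30, 60 min and 2, 4, 8, 10, 24, 48 h (3 mice per time point). Plasma analysed by LC-MS/MS; AUC0-t, Cmax, Tmax, t1/2 derived by noncompartmental software.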

[3] = Permeability by PAMPA assay at pH 7.4; type: ADME
Summary of the method: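 Double-sink PAMPA, GIT-0 lipid-coated filter. Donor 50 μM final (from DMSO stock) at pH 5.0, 6.2 or 7.4; acceptor pH 7.4. Stirred 30 min (40 μm aqueous boundary layer), constant humidity. Both compartments read by UV absorbance 250–500 nm; Pe (cm/s) calculated, four wells per pH, mean ± SD.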

[4] = AUClast in CD1 mouse at 50 mg/kg, po; type: ADME, organism-based; parameters: time 0 - last, dose 50 mg/kg, route oral; settings: plasma; summary of the method: as §1
[5] = Cmax in CD1 mouse at 50 mg/kg, po; type: ADME, organism-based; parameters: dose 50 mg/kg, route oral; settings: in vivo; summary of the method: as §1
[6] = Toxicity in po dosed CD1 mouse administered qd for 7 days; type: organism-based; settings: in vivo
Summary of the method: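 Male and female CD-1 mice (6–8 weeks, n = 5/sex/dose group) received oral gavage once daily for 7 days at 50, 100, 200 or 100, 200, 400 mg/kg/day, depending on the article. The article was suspended daily in 5% DMSO:95% PEG 300, and vehicle-treated animals served as controls. Body weights were taken predose, on day 4 and on day 8. Day-8 retro-orbital blood went to hematology and serum chemistry, followed by necropsy with histopathology and organ weights. MTD was estimated.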

[7] = Permeability by PAMPA assay at pH 5.0; type: ADME

Compound | permeability [1] | Tmax [2] | permeability [3] | AUC(0-t) [4] | Cmax [5] | MTD at 168 h [6] | permeability [7]
CCCN(CCCNc1ccnc2cc(Cl)ccc12)CC1CC1 | 2 ×10⁻⁶ cm/s | 30 min | 1109 ×10⁻⁶ cm/s | 6.79 µM·h | 437 nM | – | –
Clc1ccc2c(NCCCNCc3cccc4c3OCO4)ccnc2c1 | 979 ×10⁻⁶ cm/s | 120 min | 2400 ×10⁻⁶ cm/s | 2.03 µM·h | 240 nM | 100 mg/kg | 19 ×10⁻⁶ cm/s
COc1cccc(CNCCCNc2ccnc3cc(Cl)ccc23)c1O | – | 240 min | 1363 ×10⁻⁶ cm/s | 0.62 µM·h | 65.9 nM | 400 mg/kg | –
CCN(CC)CCCC(C)Nc1ccnc2cc(C(F)(F)F)ccc12 (stereo not drawn) | 235 ×10⁻⁶ cm/s | – | 2704 ×10⁻⁶ cm/s | – | – | – | 2 ×10⁻⁶ cm/s
CCN(CC)CCCC(C)Nc1ccnc2cc(Oc3ccccc3)ccc12 (stereo not drawn) | – | 30 min | – | 0.726 µM·h | 261 nM | – | –
CCN(CC)CCCC(C)Nc1ccnc2cc(Cl)ccc12 (stereo not drawn) [CHLOROQUINE] | 51 ×10⁻⁶ cm/s | 30 min | 775 ×10⁻⁶ cm/s | 2.64 µM·h | 444 nM | – | –
